From paper PMC2151622 (The Journal of General Physiology, 2007)
Where a chain is given by its changes, count along the chain named.

Columns and labels:
Format in all cases: cell-based, rabbit
[1] = molecular target: T1, D444E-EAAC1 (Oryctolagus cuniculus, UniProt P31597, D444E); assay: Blockade of sodium-dependent transient currents; conditions: for Decay time of transient currents blocked: at +80 mV; for IC50: read-out: IC50 for substrates/blockers of charge movements, Xenopus oocytes, mean ± SEM
T1 sequence (P31597 1-524 D444E): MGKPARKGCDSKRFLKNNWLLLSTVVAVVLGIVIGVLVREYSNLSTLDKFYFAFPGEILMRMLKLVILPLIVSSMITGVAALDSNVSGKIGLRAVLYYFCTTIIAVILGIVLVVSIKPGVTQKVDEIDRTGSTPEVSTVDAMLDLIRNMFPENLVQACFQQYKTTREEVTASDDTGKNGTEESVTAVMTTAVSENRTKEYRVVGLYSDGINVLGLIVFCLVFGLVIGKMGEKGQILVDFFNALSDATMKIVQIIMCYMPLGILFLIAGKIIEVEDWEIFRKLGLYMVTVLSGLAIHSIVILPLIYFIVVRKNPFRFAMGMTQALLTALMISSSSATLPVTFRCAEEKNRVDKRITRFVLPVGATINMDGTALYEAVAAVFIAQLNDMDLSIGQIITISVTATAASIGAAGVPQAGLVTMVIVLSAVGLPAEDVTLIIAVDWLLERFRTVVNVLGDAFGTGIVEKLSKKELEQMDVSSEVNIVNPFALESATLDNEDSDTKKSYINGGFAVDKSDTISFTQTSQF
Method in brief: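 Oocytes expressing the mutant were voltage clamped in ND96 (pH 7.5, HEPES) and stepped from −25 mV. Transients are buffer current minus buffer-plus-compound current. Charge is the sum of current–time integrals at −100 and +80 mV, normalised to 1 mM L-aspartate or 15 mM succinate, and fitted to a generalized Hill equation. Decay constants come from a first-order exponential fit; mean ± SEM of 3–10 oocytes.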

[2] = molecular target: T2, D444S-EAAC1 (Oryctolagus cuniculus, UniProt P31597, D444S); assay: Blockade of sodium-dependent transient currents; conditions: D444S; for Decay time of transient currents blocked: 10 mM compound, at −100 mV; for IC50: read-out: IC50 for substrates/blockers of charge movements, Xenopus oocytes, mean ± SEM
T2 sequence (P31597 1-524 D444S): T1 sequence (P31597 1-524 D444E) with E444S
Method in brief: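 Oocytes expressing the mutant were clamped in sodium ND96 and given 250-ms pulses from −25 mV to −100…+40 mV, with and without compound; TBOA was added to a stopped bath. Isolated transients (without minus with compound) were integrated at −100 and +40 mV and summed. Charge was normalised to 10 mM of each compound and Hill-fitted; 4–6 oocytes. Decay came from an exponential fit; 3–10 oocytes.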

[3] = molecular target: T2, D444S-EAAC1; assay: Substrate-induced steady-state transport currents in oocytes expressing D444S; conditions: 2 mM for L-aspartate and succinate, other concentrations not given
[4] = molecular target: T1, D444E-EAAC1; assay: Substrate-induced steady-state transport currents in oocytes expressing D444E; conditions: 2 mM L-aspartate, other concentrations not given
[5] = molecular target: T3, WT-EAAC1 (Oryctolagus cuniculus, UniProt P31597); assay: Substrate-induced steady-state transport currents in oocytes expressing WT; conditions: 2 mM
T3 sequence (P31597 1-524): T1 sequence (P31597 1-524 D444E) with E444D

[6] = molecular target: T4, D444C-EAAC1 (Oryctolagus cuniculus, UniProt P31597, D444C); assay: Substrate-induced steady-state transport currents in oocytes expressing D444C; conditions: 2 mM L-aspartate (Fig. 1 C), other concentrations not given
T4 sequence (P31597 1-524 D444C): T1 sequence (P31597 1-524 D444E) with E444C

[7] = molecular target: T5, D444C mutant EAAC1 (Oryctolagus cuniculus, UniProt P31597, D444C)
T5 sequence (P31597 1-524 D444C): T1 sequence (P31597 1-524 D444E) with E444C

[8] = molecular target: T6, D444E mutant EAAC1 (Oryctolagus cuniculus, UniProt P31597, D444E)
T6 sequence (P31597 1-524 D444E): T1 sequence (P31597 1-524 D444E)

Compound	Decay time of transient currents blocked ([1]; 10 mM compound) [ms]	IC50 [1] [µM]	Decay time of transient currents blocked [2] [ms]	IC50 [2] [µM]	Induction of steady-state transport currents [3]	Induction of steady-state transport currents [4]	Suppression of the transient currents ([1]; 2 mM)	Decay time of transient currents blocked ([1]; 15 mM succinate) [ms]	Inhibition of the transient currents, concentration dependence ([1]; up to 15 mM)	Induction of steady-state transport currents [5]	Induction of steady-state transport currents [6]	Inhibition of D-[3H]-aspartate uptake [7]	Inhibition of D-[3H]-aspartate uptake [8]
N[C@@H](CC(=O)O)C(=O)O [L-Aspartate, L-aspartate]	10.6 ± 1	9 ± 1	12.2 ± 0.6	130 ± 15	not observed	not observed							
O=C(O)CCC(=O)O [Succinate, succinate]		> 6000	9.9 ± 0.7	1340 ± 110	did not induce any steady-state currents		only slightly suppressed	5.1 ± 0.7	saturation was not reached	No steady-state transport currents	unable to induce steady-state currents	fully inhibited	much less sensitive
